Laboratory results: ChEMBL document CHEMBL5058577, “EUbOPEN Chemogenomics Library 2 (Multiplex)” (2022)

Tested on: HEK-293T
Test: Multiplex assay against HEK293T
Format: toxicity, cell-based
Conditions: human
Method in brief: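 Values for tubulin, mitochondrial-mass and membrane-permeability phenotypes are per cents of cells with healthy nuclei. These cells were identified by CellPathfinder machine-learning gating of live cells that had been stained at seeding with Hoechst33342, BioTracker Green Microtubule Cytoskeleton Dye, MitoTracker Red and Annexin V Alexa Fluor 680 and imaged on a CQ1 microscope at 37°C and 5% CO2 after compound addition. The gating first set Hoechst high-intensity objects apart from normal cells, then split normal cells into healthy, pyknosed or fragmented nuclei, and pyknosed cells into mitotic or apoptotic.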

[1] = 12 h, 1 µM, compound concentration 1 uM, replicate 1
[2] = 12 h, 1 µM, compound concentration 1 uM, replicate 2
[3] = 12 h, 10 µM, compound concentration 10 uM, replicate 1
[4] = 12 h, 10 µM, compound concentration 10 uM, replicate 2
[5] = 24 h, 1 µM, compound concentration 1 uM, replicate 1
[6] = 24 h, 1 µM, compound concentration 1 uM, replicate 2
[7] = 24 h, 10 µM, compound concentration 10 uM, replicate 1
[8] = 24 h, 10 µM, compound concentration 10 uM, replicate 2
[9] = 48 h, 1 µM, compound concentration 1 uM, replicate 1
[10] = 48 h, 1 µM, compound concentration 1 uM, replicate 2
[11] = 48 h, 10 µM, compound concentration 10 uM, replicate 1
[12] = 48 h, 10 µM, compound concentration 10 uM, replicate 2

SMILES: O=C1[C@H](Cc2ccc(O)cc2)N2C(=O)CCN(C(=O)NCc3ccccc3)[C@H]2CN1Cc1cccc2ccccc12
- Population Apoptotic (%) [1]: 44%
- Population Fragmented Nuclei (%) [1]: 6%
- Population Healthy Nuclei (%) [1]: 80%
- Population Hoechst High Intensity Objects (%) [1]: 6%
- Population Membrane Permeable-Phenotype (%) [1]: 0%
- Population Mitochondria Different-Phenotype (%) [1]: 54%
- Population Mitotic Cells (%) [1]: 55%
- Population Normal (%) [1]: 93%
- Population Pyknosed Nuclei (%) [1]: 12%
- Population Tubulin-Different-Phenotype (%) [1]: 46%
- Total Cell Count [1]: 374
- Population Apoptotic (%) [2]: 46%
- Population Fragmented Nuclei (%) [2]: 7%
- Population Healthy Nuclei (%) [2]: 78%
- Population Hoechst High Intensity Objects (%) [2]: 8%
- Population Mitochondria Different-Phenotype (%) [2]: 68%
- Population Mitotic Cells (%) [2]: 53%
- Population Normal (%) [2]: 91%
- Population Pyknosed Nuclei (%) [2]: 13%
- Population Tubulin-Different-Phenotype (%) [2]: 33%
- Total Cell Count [2]: 259
- Population Apoptotic (%) [3]: 68%
- Population Fragmented Nuclei (%) [3]: 5%
- Population Healthy Nuclei (%) [3]: 74%
- Population Hoechst High Intensity Objects (%) [3]: 11%
- Population Membrane Permeable-Phenotype (%) [3]: 0%
- Population Mitochondria Different-Phenotype (%) [3]: 90%
- Population Mitotic Cells (%) [3]: 31%
- Population Normal (%) [3]: 88%
- Population Pyknosed Nuclei (%) [3]: 20%
- Population Tubulin-Different-Phenotype (%) [3]: 76%
- Total Cell Count [3]: 340
- Population Apoptotic (%) [4]: 60%
- Population Healthy Nuclei (%) [4]: 82%
- Population Hoechst High Intensity Objects (%) [4]: 14%
- Population Mitochondria Different-Phenotype (%) [4]: 93%
- Population Mitotic Cells (%) [4]: 40%
- Population Normal (%) [4]: 85%
- Population Pyknosed Nuclei (%) [4]: 11%
- Population Tubulin-Different-Phenotype (%) [4]: 67%
- Total Cell Count [4]: 257
- Population Apoptotic (%) [5]: 23%
- Population Fragmented Nuclei (%) [5]: 7%
- Population Healthy Nuclei (%) [5]: 80%
- Population Hoechst High Intensity Objects (%) [5]: 7%
- Population Membrane Permeable-Phenotype (%) [5]: 0%
- Population Mitochondria Different-Phenotype (%) [5]: 49%
- Population Mitotic Cells (%) [5]: 76%
- Population Normal (%) [5]: 92%
- Population Pyknosed Nuclei (%) [5]: 11%
- Population Tubulin-Different-Phenotype (%) [5]: 38%
- Total Cell Count [5]: 470
- Population Apoptotic (%) [6]: 55%
- Population Fragmented Nuclei (%) [6]: 8%
- Population Healthy Nuclei (%) [6]: 77%
- Population Hoechst High Intensity Objects (%) [6]: 8%
- Population Mitochondria Different-Phenotype (%) [6]: 47%
- Population Mitotic Cells (%) [6]: 45%
- Population Normal (%) [6]: 91%
- Population Pyknosed Nuclei (%) [6]: 14%
- Population Tubulin-Different-Phenotype (%) [6]: 24%
- Total Cell Count [6]: 305
- Population Apoptotic (%) [7]: 68%
- Population Fragmented Nuclei (%) [7]: 7%
- Population Healthy Nuclei (%) [7]: 75%
- Population Hoechst High Intensity Objects (%) [7]: 11%
- Population Membrane Permeable-Phenotype (%) [7]: 0%
- Population Mitochondria Different-Phenotype (%) [7]: 94%
- Population Mitotic Cells (%) [7]: 31%
- Population Normal (%) [7]: 88%
- Population Pyknosed Nuclei (%) [7]: 16%
- Population Tubulin-Different-Phenotype (%) [7]: 65%
- Total Cell Count [7]: 278
- Population Apoptotic (%) [8]: 74%
- Population Fragmented Nuclei (%) [8]: 9%
- Population Healthy Nuclei (%) [8]: 77%
- Population Hoechst High Intensity Objects (%) [8]: 14%
- Population Mitochondria Different-Phenotype (%) [8]: 95%
- Population Mitotic Cells (%) [8]: 25%
- Population Normal (%) [8]: 85%
- Population Pyknosed Nuclei (%) [8]: 12%
- Population Tubulin-Different-Phenotype (%) [8]: 70%
- Total Cell Count [8]: 249
- Population Apoptotic (%) [9]: 30%
- Population Fragmented Nuclei (%) [9]: 14%
- Population Healthy Nuclei (%) [9]: 78%
- Population Hoechst High Intensity Objects (%) [9]: 4%
- Population Membrane Permeable-Phenotype (%) [9]: 0%
- Population Mitochondria Different-Phenotype (%) [9]: 34%
- Population Mitotic Cells (%) [9]: 69%
- Population Normal (%) [9]: 95%
- Population Pyknosed Nuclei (%) [9]: 6%
- Population Tubulin-Different-Phenotype (%) [9]: 26%
- Total Cell Count [9]: 730
- Population Apoptotic (%) [10]: 50%
- Population Fragmented Nuclei (%) [10]: 11%
- Population Healthy Nuclei (%) [10]: 81%
- Population Hoechst High Intensity Objects (%) [10]: 3%
- Population Mitochondria Different-Phenotype (%) [10]: 29%
- Population Mitotic Cells (%) [10]: 50%
- Population Normal (%) [10]: 96%
- Population Pyknosed Nuclei (%) [10]: 7%
- Population Tubulin-Different-Phenotype (%) [10]: 19%
- Total Cell Count [10]: 472
- Population Apoptotic (%) [11]: 71%
- Population Fragmented Nuclei (%) [11]: 8%
- Population Healthy Nuclei (%) [11]: 79%
- Population Hoechst High Intensity Objects (%) [11]: 10%
- Population Membrane Permeable-Phenotype (%) [11]: 0%
- Population Mitochondria Different-Phenotype (%) [11]: 94%
- Population Mitotic Cells (%) [11]: 28%
- Population Normal (%) [11]: 89%
- Population Pyknosed Nuclei (%) [11]: 11%
- Population Tubulin-Different-Phenotype (%) [11]: 63%
- Total Cell Count [11]: 297
- Population Apoptotic (%) [12]: 57%
- Population Fragmented Nuclei (%) [12]: 11%
- Population Healthy Nuclei (%) [12]: 73%
- Population Hoechst High Intensity Objects (%) [12]: 20%
- Population Mitochondria Different-Phenotype (%) [12]: 88%
- Population Mitotic Cells (%) [12]: 42%
- Population Normal (%) [12]: 79%
- Population Pyknosed Nuclei (%) [12]: 14%
- Population Tubulin-Different-Phenotype (%) [12]: 72%
- Total Cell Count [12]: 232
